The results in this text go back to ChEMBL document CHEMBL3856209, “Novel pyrazolopyridine derivatives as potential angiogenesis inhibitors: Synthesis, biological evaluation and transcriptome-based mechanistic analysis” (Eur J Med Chem, 2016).

Active and inactive are the calls of the source.

Experiment [1] has as its system HUVEC. The experiment can be described thus: Effect on RNA28S5 gene expression in serum-starved HUVEC after 24 hrs by microarray analysis relative to control. The format is functional, Homo sapiens. In short, it runs like this:
(§1)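 Serum-starved confluent HUVEC (pooled from 3–5 donors, passage ≤4) were treated with 2 μM compound or vehicle in 2.5% FBS for 6 h or 24 h, and total RNA was isolated. Hybridization was on Illumina Human-HT12. Data were processed with bgAdjust, vst and rsn normalization. Changes versus DMSO were called by moderated paired t-test at p < 0.05 and |log2 fold change| > 0.5.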

Experiment [2] has as its system HUVEC. The experiment in a line: Effect on MSMP gene expression in serum-starved HUVEC after 6 hrs by microarray analysis relative to control. The format is functional, Homo sapiens. The method, boiled down:
as §1

The test system of experiment [3] is HUVEC. The experiment can be described thus: Effect on HINT3 gene expression in serum-starved HUVEC after 6 hrs by microarray analysis relative to control. The format is functional, Homo sapiens. In short, it runs like this:
(§2)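 Confluent, serum-starved HUVEC (pooled from 3–5 donors, passage ≤4) treated with 2 μM compound or vehicle with 2.5% FBS for 6 h or 24 h. Total RNA hybridized to Illumina Human-HT12 arrays. Data were background-corrected, vst-transformed and rsn-normalized. Hits called by moderated paired t-test versus DMSO-treated cells, p < 0.05 and log2 fold change >|0.5|.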

Experiment [4] has as its system HUVEC. The experiment in a line: Effect on IL10 gene expression in serum-starved HUVEC after 6 hrs by microarray analysis relative to control. The format is functional, Homo sapiens. In short, it runs like this:
as §2

The test system of experiment [5] is HUVEC. The experiment in a line: Effect on DLGAP5 gene expression in serum-starved HUVEC after 6 hrs by microarray analysis relative to control. The format is functional, Homo sapiens. In short, it runs like this:
as §2

In experiment [6] the test system is HUVEC. The experiment can be described thus: Effect on RETSAT gene expression in serum-starved HUVEC after 6 hrs by microarray analysis relative to control. The format is functional, Homo sapiens.
For experiment [7], the system named is HUVEC. The experiment in a line: Effect on KIFC1 gene expression in serum-starved HUVEC after 24 hrs by microarray analysis relative to control. The format is functional, Homo sapiens. The method, boiled down: as §1
Experiment [8] concerns HUVEC. The experiment in a line: Effect on PTTG1 gene expression in serum-starved HUVEC after 6 hrs by microarray analysis relative to control. The format is functional, Homo sapiens. The method, boiled down: as §1
The test system of experiment [9] is HUVEC. The experiment in a line: Effect on CENPA gene expression in serum-starved HUVEC after 6 hrs by microarray analysis relative to control. The format is functional, Homo sapiens. In short, it runs like this:
(§3)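 Serum-starved confluent HUVEC treated with 2 μM compound or DMSO in 2.5% FBS for 6 h or 24 h; RNA hybridized to Illumina Human-HT12 arrays. Data background-corrected, vst-transformed and rsn-normalized. Differential probes called by moderated paired t-test (limma) at p < 0.05 and log2 fold change >|0.5| vs DMSO.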

For experiment [10], the system named is HUVEC. The experiment can be described thus: Effect on PTTG3P gene expression in serum-starved HUVEC after 24 hrs by microarray analysis relative to control. The format is functional, Homo sapiens. The method, boiled down:
as §1

For experiment [11], the system named is HUVEC. The experiment can be described thus: Effect on PALD1 gene expression in serum-starved HUVEC after 24 hrs by microarray analysis relative to control. The format is functional, Homo sapiens. The method, boiled down:
as §1

The test system of experiment [12] is HUVEC. The experiment in a line: Effect on DKK1 gene expression in serum-starved HUVEC after 24 hrs by microarray analysis relative to control. The format is functional, Homo sapiens. In short, it runs like this:
(§4)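 Confluent serum-starved HUVEC (primary, pooled from 3–5 donors, passage ≤4) treated with 2 μM compound or DMSO vehicle in 2.5% FBS for 6 h or 24 h. Total RNA hybridized to Illumina Human-HT12 arrays, background-corrected, vst-transformed and rsn-normalized. Differential expression versus DMSO by moderated paired t-test (p < 0.05, |log2 fold change| > 0.5).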

Experiment [13] has as its system HUVEC. The experiment can be described thus: Effect on TYMP gene expression in serum-starved HUVEC after 6 hrs by microarray analysis relative to control. The format is functional, Homo sapiens.
Experiment [14] deals with HUVEC. The experiment can be described thus: Effect on PCYT2 gene expression in serum-starved HUVEC after 24 hrs by microarray analysis relative to control. The format is functional, Homo sapiens.
Experiment [15] concerns HUVEC. The experiment in a line: Effect on SPDL1 gene expression in serum-starved HUVEC after 6 hrs by microarray analysis relative to control. The format is functional, Homo sapiens.
In experiment [16] the test system is HUVEC. The experiment can be described thus: Effect on PLK4 gene expression in serum-starved HUVEC after 6 hrs by microarray analysis relative to control. The format is functional, Homo sapiens. In short, it runs like this:
as §1

In experiment [17] the test system is HUVEC. The experiment in a line: Effect on ALDOC gene expression in serum-starved HUVEC after 6 hrs by microarray analysis relative to control. The format is functional, Homo sapiens. In short, it runs like this:
as §3

The test system of experiment [18] is HUVEC. The experiment in a line: Effect on HMGB2 gene expression in serum-starved HUVEC after 6 hrs by microarray analysis relative to control. The format is functional, Homo sapiens.
The subject of experiment [19] is HUVEC. The experiment in a line: Effect on EMCN gene expression in serum-starved HUVEC after 24 hrs by microarray analysis relative to control. The format is functional, Homo sapiens. The method, boiled down:
as §4

Experiment [20] deals with HUVEC. The experiment in a line: Effect on RNU1-1 gene expression in serum-starved HUVEC after 6 hrs by microarray analysis relative to control. The format is functional, Homo sapiens.
The subject of experiment [21] is HUVEC. The experiment in a line: Effect on EGR1 gene expression in serum-starved HUVEC after 24 hrs by microarray analysis relative to control. The format is functional, Homo sapiens. In short, it runs like this: as §2
Experiment [22] relates to HUVEC. The experiment can be described thus: Effect on TM4SF18 gene expression in serum-starved HUVEC after 24 hrs by microarray analysis relative to control. The format is functional, Homo sapiens.
Experiment [23] can be described thus: Downregulation of UBE2C gene expression in serum-starved HUVEC at 2 uM after 24 hrs by qRT-PCR analysis. The format is functional, cell-based. Particulars: Homo sapiens. In short, it runs like this: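 Serum-starved confluent HUVEC treated with 2 μM compound or vehicle in 2.5% FBS for 24 h. Total RNA isolated and qRT-PCR run in triplicate (95 °C 5 min; 40 cycles of 95 °C 5 s, 58 °C 20 s, 72 °C 5 s), normalized to RPS18S. Fold change vs control, n = 3.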
(In qPCR the cycle at which signal appears reflects the starting amount.)

Experiment [24] deals with HUVEC. The experiment can be described thus: Effect on FAM198B gene expression in serum-starved HUVEC after 6 hrs by microarray analysis relative to control. The format is functional, Homo sapiens. The method, boiled down:
as §4

Experiment [25] concerns HUVEC. The experiment can be described thus: Effect on BHLHE40 gene expression in serum-starved HUVEC after 24 hrs by microarray analysis relative to control. The format is functional, Homo sapiens. The method, boiled down:
as §3

The nature of experiment [26]: Upregulation of SQLE gene expression in serum-starved HUVEC at 2 uM after 24 hrs by qRT-PCR analysis. The format is functional, cell-based. Particulars: Homo sapiens.
The test system of experiment [27] is HUVEC. The experiment can be described thus: Effect on CCL5 gene expression in serum-starved HUVEC after 6 hrs by microarray analysis relative to control. The format is functional, Homo sapiens. In short, it runs like this: as §3
The test system of experiment [28] is HUVEC. The experiment can be described thus: Effect on CENPW gene expression in serum-starved HUVEC after 24 hrs by microarray analysis relative to control. The format is functional, Homo sapiens. In short, it runs like this: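 Serum-starved confluent HUVEC (primary, pooled from 3–5 donors, passage ≤4) treated with 2 μM test compound or DMSO vehicle (working dilutions ≤0.1% v/v) in presence of 2.5% FBS for 6 h or 24 h; total RNA hybridized to Illumina Human-HT12 arrays; background correction, vst, rsn normalization; moderated paired t-test versus DMSO, thresholds p < 0.05 and log2 fold change >|0.5|.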

The test system of experiment [29] is HUVEC. The experiment in a line: Effect on MYLIP gene expression in serum-starved HUVEC after 6 hrs by microarray analysis relative to control. The format is functional, Homo sapiens.
The test system of experiment [30] is HUVEC. The experiment can be described thus: Effect on TUBB4B gene expression in serum-starved HUVEC after 6 hrs by microarray analysis relative to control. The format is functional, Homo sapiens.
The test system of experiment [31] is HUVEC. The experiment can be described thus: Effect on F2RL1 gene expression in serum-starved HUVEC after 6 hrs by microarray analysis relative to control. The format is functional, Homo sapiens. In short, it runs like this:
as §4

Experiment [32] concerns HUVEC. The experiment can be described thus: Effect on MYLIP gene expression in serum-starved HUVEC after 24 hrs by microarray analysis relative to control. The format is functional, Homo sapiens. In short, it runs like this: as §1
The subject of experiment [33] is HUVEC. The experiment in a line: Effect on TUBB2B gene expression in serum-starved HUVEC after 6 hrs by microarray analysis relative to control. The format is functional, Homo sapiens.
Experiment [34] has as its system HUVEC. The experiment in a line: Effect on SULF1 gene expression in serum-starved HUVEC after 6 hrs by microarray analysis relative to control. The format is functional, Homo sapiens.
Experiment [35] can be described thus: Upregulation of INSIG1 gene expression in serum-starved HUVEC at 2 uM after 24 hrs by qRT-PCR analysis. The format is functional, cell-based. To be noted: Homo sapiens.

As to `COc1ccc(Cn2nc(-c3ccccc3)c3cc(Nc4ccc(N5CCN(C)CC5)cc4)nc(N4CCNCC4)c32)cc1`, the log2FC in the experiment on HUVEC [1] was 0.4902; in the experiment on HUVEC [2] it was -0.0154; with HUVEC [3], -0.0444; in the experiment on HUVEC [4] it was 0.4049; in the experiment with HUVEC [5] it was 0.2579; with HUVEC [6], 0.0844.
For the compound `COc1ccc(Cn2nc(-c3ccccc3)c3cc(Cl)nc(N4CCNCC4)c32)cc1`, the log2FC in the experiment on HUVEC [7] is reported as -0.5682; with HUVEC [1] it was 0.141; in the experiment on HUVEC [2], -0.0237; in the experiment with HUVEC [8] it was -0.1057; in the experiment on HUVEC [10], -0.5735. In the experiment with HUVEC [9], the “fold change (FC)” value is 0.0058.
For the compound `COc1ccc(Cn2nc(-c3ccccc3)c3cc(Nc4ccc(N5CCN(C)CC5)cc4)nc(N4CCN(C)CC4)c32)cc1`, the log2FC with HUVEC [11] is given as 0.5892; with HUVEC [7], -0.6872; with HUVEC [13], 0.5089; in the experiment with HUVEC [14], 0.5377; with HUVEC [15], 0.1139; with HUVEC [21], 0.5707. Besides, the log2FC is 0.5978 in the experiment with HUVEC [22]; -0.1804 in the experiment on HUVEC [8]; 0.6018 with HUVEC [25]; -0.2675 in the experiment on HUVEC [32]; -0.5177 in the experiment with HUVEC [10]; 0.5151 in the experiment on HUVEC [34]. Besides, the “fold change (FC)” value is on record as -0.6899 in the experiment on HUVEC [12]; 0.1554 in the experiment on HUVEC [16]; 0.067 in the experiment with HUVEC [17]; -0.0362 with HUVEC [18]; 0.5299 in the experiment on HUVEC [19]; -0.6255 in the experiment with HUVEC [20]. Besides, the “fold change (FC)” value is listed as 0.1107 in the experiment on HUVEC [5]; 0.7445 in the experiment on HUVEC [24]; 0.2358 in the experiment with HUVEC [27]; -0.5146 with HUVEC [28]; -0.5593 in the experiment on HUVEC [29]; -0.206 in the experiment on HUVEC [30]. The “fold change (FC)” value in the experiment on HUVEC [31] is listed as 0.5398; with HUVEC [33], 0.219. For the same compound, the outcome in experiment [23], in experiment [26] and in experiment [35] was Active.
